Bioassay records: PubChem, several laboratories
The full list was thinned out, with hits kept by preference.
pCIP destab = compounds decreasing mouse p/CIP protein stability. AID 1984. 290,000 tested, 0.01% active. decrease of EGFP signal, % at 10 µM. F442A p/CIP-EGFP cells, EGFP fluorescence, 16 h. Q05BA5;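 active = EGFP signal decrease of at least 30% at 10 µM or well 3 SD below plate mean, unless failing retest; inactive = the rest, including hits failing retest or dose response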
V-ATPase pH = regulators of yeast V-ATPase proton transport. S. cerevisiae, pHLuorin cytosolic pH fluorescence. response, % at 10 µM. 350,000 tested, 0.37% active. AID 504577; in the data active = response mostly above about 7.3%, no sharp cut-off; inactive = mostly below about 5.4%; also: actives read high
Dynein transport = blocks dynein driven cargo transport along microtubules | z-score, hits read low | 220,000 tested, 0.47% active | 3617.4 mouse cells, GR-EGFP nuclear translocation imaging; test concentration mostly 20 µM; stimulated with dexamethasone, 1 µM; stronger effect = lower value;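 active = plate z-score of nuclear minus cytoplasmic receptor signal below a set negative limit, without overly bright fluorescence or cell loss, cut at about -3.5 in these data, passing the limit was not always enough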;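 also: z-score of nuclear minus cytoplasmic ring GR-EGFP intensity difference per well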
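Buffer or medium: Induction medium lacking tetracycline, stripped serum | Also added: Dexamethasone agonist, 1.0 µM final, for 30 min | Timing: 48 h induction, 1 h compound, 30 min dex at 37 °C | Detection: Formaldehyde fixation, Hoechst nuclear stain, 10x automated fluorescence imaging | Measure: Nuclear versus cytoplasmic GR-EGFP signal, averaged per well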
Cl transport mod = modulators of human KCC2 chloride dependent transport. Q9H2X9. KCC2 cells, thallium flux FluoZin-2 fluorescence. B-score of Tl+ flux slope (higher = more flux/activation; lower = inhibition) at 10 µM. 190,000 tested, 2.2% active;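 active = thallium flux slope and its plate-corrected score both differing from the plate sample mean at a set confidence after two filtering rounds, in either direction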;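 also: slope of fluorescence scaled to starting intensity during 10 to 20 s after thallium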
ABCB6 inh 2 = human ABCB6 transporter inhibition | fluorescence ratio to DMSO, % at 10 µM | Q9NP58 | K562-ABCB6 porphyrin accumulation, flow cytometry, 1 h; stronger effect = lower value | 360,000 tested, 0.19% active;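 active = fluorescence ratio to DMSO below 75%, the collection mean minus 3 SD; inconclusive = too few cells collected in the well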;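 also: signal is porphyrin accumulated inside mitochondria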
KCC2 sec1 = KCC2 (human) modulation, secondary assay; shares compounds with Cl transport mod; HEK293-KCC2, thallium flux, FluoZin2 fluorescence; stronger effect = higher value; normalised thallium flux (F/F0 slope) at 10 µM; 3,700 tested, 15% active; AID 1713;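 active = thallium flux slope above the same plate's solvent-only control mean plus 3 SD; inconclusive = the two replicate wells disagree; inactive = no significant difference from solvent-only control wells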
KCC2 bumet counter = thallium flux persisting under bumetanide in KCC2 cells, counter-screen secondary assay; shares compounds with Cl transport mod; HEK293-KCC2 + bumetanide/ouabain, thallium flux FluoZin2; stronger effect = higher value; 3,700 tested, 49% active; normalized thallium flux at 10 µM;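 active = thallium entry rate above the same plate's blocked-transporter control wells by more than 3 SD; inconclusive = the two repeat wells disagree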;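 also: raw slope of fluorescence over initial fluorescence between 10 and 20 s after thallium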
KCC2 secondary2 = confirmation of human KCC2 transport modulators; shares compounds with Cl transport mod; HEK293-KCC2, thallium flux FluoZin2 fluorescence; actives lie on both sides; F/F0 rise rate, 10–20 s post-thallium; normalized thallium flux at 10 µM; 3,700 tested, 23% active;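 active = thallium flux slope more than 3 SD above or below the plate's solvent-only control mean, mostly below; inconclusive = the two repeat wells disagreed; inactive = no significant shift from solvent-only controls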
HEK counter1 = parental HEK flux effect, counter-screen; HEK293 parental cells, thallium flux FluoZin2, ouabain; baseline-ratio fluorescence slope, 10–20 s after thallium; 3,700 tested, 46% active; thallium flux rate (normalised fluorescence) at 10 µM; shares compounds with Cl transport mod;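 active = thallium flux rate significantly above the same plate's solvent-only control wells, beyond their mean plus 3 SD; inconclusive = the two replicate wells gave conflicting results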
KCC2 retest ouab = KCC2 (human) modulation, ouabain retest | shares compounds with Cl transport mod | HEK293-KCC2, thallium flux FluoZin2 fluorescence; bidirectional: low = inhibitor, high = activator | raw Tl+ flux slope (below DMSO = inhibition, above = activation) at 10 µM | 3,700 tested, 48% active;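 active = thallium flux slope beyond 3 SD from same-plate DMSO control mean in most replicates, usually higher, sometimes lower; inconclusive = repeat tests gave conflicting results; inactive = no significant difference from controls in most replicates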;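 also: slope of initial-normalized fluorescence between seconds 10 and 20 after thallium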
HEK293 Tl flux2 = acts in parental HEK cells, second KCC2 counter-screen; 3,700 tested, 33% active; shares compounds with Cl transport mod; HEK293 parental, thallium flux FluoZin-2 fluorescence slope; thallium flux slope at 10 µM;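 active = thallium flux slope above the same plate's solvent-control mean plus 3 SD in both duplicate wells; inconclusive = duplicate wells that disagreed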;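 also: run without ouabain in cells lacking the KCC2 cotransporter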
A number is an active result; – = inactive; ? = inconclusive; · = no result given.

SMILES	pCIP destab	V-ATPase pH	Dynein transport	Cl transport mod	ABCB6 inh 2	KCC2 sec1	KCC2 bumet counter	KCC2 secondary2	HEK counter1	KCC2 retest ouab	HEK293 Tl flux2
CC(C)N(Cc1nc(-c2ccccc2)no1)C(=O)CN(C)S(=O)(=O)c1ccc(Br)cc1	–	–	–	–	–	–	–	–	–	–	–
CC1(C(=O)OCC(=O)c2c[nH]c3ccccc23)CC1(Cl)Cl (stereo not drawn)	–	–	–	-2.5	–	–	–	–	–	0.016	–
CCOC(=O)N1CCN(C(=O)COc2ccc(S(=O)(=O)NCC(C)C)cc2C)CC1	–	–	–	·	–	–	–	–	–	–	–
Cc1nc(-c2ccccc2)sc1-c1n[nH]c(=S)n1C	–	–	–	–	–	·	·	·	·	·	·
CCN(CC)Cc1nc2nc(Cl)c(Cl)nc2[nH]1	·	–	·	·	–	·	·	·	·	·	·
COCCN1CC(CNC(=O)c2cc(COc3ccc(C)c(C)c3)on2)CC1=O (stereo not drawn)	–	–	·	·	–	·	·	·	·	·	·
Cc1cc(C)cc(NC(=S)N2CCC(NC(=O)C3CCCCC3)CC2)c1	–	–	·	·	–	·	·	·	·	·	·
N#CCc1ccccc1C(=O)OCC(=O)N(Cc1ccccc1)Cc1ccccc1	·	–	·	·	–	·	·	·	·	·	·
COc1ccc(-n2c(Cc3cccn3C)nnc2SCC(=O)Nc2ccc(F)cc2)cc1	–	–	–	-3.1	–	–	–	–	–	–	–
Cc1ccc(C(=O)NC(=S)N2CCN(C(=O)OC(C)(C)C)CC2)cc1Br	–	–	–	19.5	–	?	0.0877	0.0744	0.0616	0.0874	0.0566
CC1CCCC(C)N1/N=C/c1ccccc1Br (stereo not drawn)	–	–	·	·	–	·	·	·	·	·	·
COc1ccc(C(=O)NNC(=S)NC(=O)c2cccs2)cc1	–	–	·	·	–	·	·	·	·	·	·
O=C(Nc1ccccc1C(=O)N/N=C/c1ccco1)c1ccc(F)cc1	–	–	–	17	–	0.016	0.064	–	0.023	?	0.012
Cc1[nH]n(-c2ccc(Cl)cc2)c(=O)c1C(=O)c1ccccc1	–	–	–	8.1	–	–	0.02	–	0.016	0.027	0.019
CC1Cc2ccccc2N1C(=O)CSc1nc(-c2ccco2)cc(C(F)(F)F)n1 (stereo not drawn)	–	–	–	·	–	–	–	–	–	–	–
Cc1ccc2[nH]c(SCC(=O)N3CCOCC3)nc2c1C	–	–	–	·	–	–	–	–	–	–	–
CCOC(=O)c1c(O)c2c([nH]c1=O)CCCC2	–	–	–	·	–	·	·	·	·	·	·
CCOC(=O)c1cc2c(nc1NC(=S)Nc1ccccc1)CC(C)(C)OC2	–	–	–	–	–	·	·	·	·	·	·
CC(Cc1cccs1)NC(=S)Nc1ccc(Cl)c(Cl)c1 (stereo not drawn)	–	–	–	6.7	–	–	0.019	–	0.0084	0.021	?
O[C@@H]1C[C@H](c2ccc(Cl)cc2)N(Cc2cccs2)C[C@H]1n1cc(C2CC2)nn1	·	–	·	·	–	·	·	·	·	·	·
CCOc1ccc(OCC(O)CNC2CCN(Cc3ccccc3)CC2)cc1 (stereo not drawn)	–	–	–	–	–	·	·	·	·	·	·
O=C1CN(c2nc(-c3cccs3)nc3sc4c(c23)CCCC4)CCN1	–	–	–	16	–	–	0.0098	–	0.01	?	–
CCCCn1c(N2CCC(Cc3ccccc3)CC2)nc2c1c(=O)[nH]c(=O)n2C	–	–	–	-4.9	–	–	–	–	?	?	–
O=C(CSc1nc2cc(Cl)ccc2s1)c1cc2ccccc2o1	–	–	–	4.5	–	0.025	0.055	–	0.031	0.048	0.017
FC(F)(F)c1ccc2c(c1)[nH]c(=S)n2C1CC1	–	–	–	62	–	0.03	0.17	0.045	0.069	0.11	0.027
SMILES	pCIP destab	V-ATPase pH	Dynein transport	Cl transport mod	ABCB6 inh 2	KCC2 sec1	KCC2 bumet counter	KCC2 secondary2	HEK counter1	KCC2 retest ouab	HEK293 Tl flux2
Clc1ccc(-c2nnc3sc(Cc4cccs4)nn23)c(Cl)c1	–	–	–	·	–	–	–	–	–	0.0175	0.0114
O=C(NNc1nc(-c2ccc(F)cc2)cs1)c1ccccc1	–	–	–	-4.2	–	–	–	0.028	–	0.017	–
CC12CCC3c4cc(CN5CCOCC5)c(O)cc4CCC3C1CCC2=O (stereo not drawn)	·	–	·	·	–	·	·	·	·	·	·
COc1ccccc1CNC(=O)Nc1nc(C(N)Cc2ccc(Cl)cc2)cs1 (stereo not drawn)	·	·	·	·	–	·	·	·	·	·	·
O=C(NC(=S)N1CCN(CCO)CC1)C12CC3CC(CC(C3)C1)C2	–	–	–	–	–	·	·	·	·	·	·
CCOC(=O)c1ccc(Oc2nc(NC)nc(OC)n2)cc1	–	–	–	-4.2	–	–	–	–	–	–	–
COC(=O)C1=C(C)N(CCCC(=O)O)C(=O)NC1c1cc2c(cc1[N+](=O)[O-])OCO2 (stereo not drawn)	–	–	–	3.71	–	–	?	–	–	–	–
COc1ccc(S(=O)(=O)N(C)C[C@@H]2OCc3cn(nn3)CCCC(=O)N([C@@H](C)CO)C[C@H]2C)cc1	·	–	·	·	–	·	·	·	·	·	·
C/C(=N\NC(=O)c1c(Br)c(C)nn1C)c1cccc(NC(=O)c2ccccc2C)c1	–	–	–	–	–	·	·	·	·	·	·
CN(C1CCCCC1)S(=O)(=O)c1cc2c(cc1Cl)NC(=O)CO2	–	–	·	·	–	·	·	·	·	·	·
CN1C/C(=C\c2ccc(N3CCOCC3)cc2)C(=O)/C(=C/c2ccc(N3CCOCC3)cc2)C1	–	–	–	-9.2	–	0.0028	-0.0007	0.017	0.0056	0.0075	?
Cc1ccc(-n2ncc3c(SCc4cccc(C)c4)ncnc32)cc1	–	–	–	6.56	–	–	0.022	0.0416	0.0225	0.0312	0.0262
S=c1[nH]c(-c2ccccc2)cn1/N=C/c1cccc2ccccc12	–	–	–	58	–	–	0.079	0.077	0.078	0.086	0.07
O=C(NCc1ccc2c(c1)OCO2)c1ccc(COc2cccc(Cl)c2)o1	–	–	–	-6.9	–	–	–	–	–	?	–
O=C(Nc1ncc2c(n1)-c1ccccc1CC2)c1cccc(Cl)c1	–	–	·	-4.4	–	–	–	0.0223	–	0.0135	–
COc1ccccc1-c1nnc2sc(COc3ccccc3)nn12	–	–	–	–	–	–	?	0.024	0.0064	0.015	?
Nc1sc(-c2ccccc2)cc1-c1n[nH]c(=S)n1C1CCCCC1	–	–	–	–	–	·	·	·	·	·	·
